In paper PMC11025564 (The journal of physical chemistry. B, 2018):

System: integrin αIIbβ3 TM complex
Assay type: binding, Human
Details: ITC, 28 °C, same bicelles
Procedure, shortened: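 β3 TM peptide (10 μM in cell) titrated with αIIb TM peptide in 10 s injections until saturation. Medium: 43 mM DHPC, 17 mM POPC, 25 mM sodium phosphate, pH 7.4, with 9 mM free DHPC. Heats of dilution of both peptides were subtracted. ΔH° and mole-fraction K_XY were fitted with 1:1 stoichiometry fixed. Peptide amounts were set by UV absorbance.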

In the case of “αIIb + β3: Human integrin αIIb(A958-P998) and β3(P685-F727) TM peptides incorporating β3(C687S), recombinantly produced; wild-type pair”, the “ΔG°” value (ΔG° = −RT ln KXY) is reported as -4.84 ± 0.01 kcal/mol and the “TΔS°” value (ΔS° = (ΔH° − ΔG°)/T) is reported as -11.1 ± 0.1 kcal/mol.
